Bioassay records deposited in PubChem BioAssay by Johns Hopkins Ion Channel Center.
Kir21 inh: blocks the mouse Kir2.1 inward-rectifier potassium channel. HEK293-Kir2.1, FluxOR thallium flux fluorescence; stronger effect = lower value. B-score at 10 µM. actives 0.85% (n = 310,000). AID 1672;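 active means fluorescence ratio B-score at or below minus 3 SD of library scores, with starting-brightness B-score within 2 SD, cut at about -4.2 in these data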;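 further: channel flux triggered by added potassium and thallium sulfate stimulus; B-score of peak minus minimum fluorescence over baseline after thallium stimulus; more negative B-score means stronger Kir2.1 block with less thallium influx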
TRPC4 act: TRPC4 (mouse) channel activation. Q9QUQ5. HEK293 TRPC4beta/mu-opioid, Fluo4 calcium fluorescence; stronger effect = higher value. B-score at 10 µM. actives 0.49% (n = 310,000). AID 2237;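 active means B-score above 5 SD of library B-scores, and initial fluorescence ratio not above library mean plus 5 SD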;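 further: positive B-score marks a calcium rise read as TRPC4 activation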
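system = HEK293 cells stably co-expressing mouse TRPC4beta and mu-opioid receptor | schedule = Fluo4 dye loading 45 min at room temperature, 110 s recording | measure = B-scored integrated calcium fluorescence ratio | signal = Fluo4 calcium-sensitive dye fluorescence, kinetic, 1 Hz baseline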
TRPC6 inhibitor: mouse TRPC6 channel inhibition. Q61143. HEK293-TRPC6, membrane potential dye, ACh-evoked depolarization; stronger effect = lower value. B-score at 10 µM. actives 1.1% (n = 310,000);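 active means B-score under library mean minus 3 SD, initial fluorescence not abnormally high, positive integrated signal ratio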;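 further: B-score derived from integrated fluorescence ratio over the kinetic read; more negative B-score means stronger inhibition of depolarization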
Target sequence (Q61143 whole entry, looked up): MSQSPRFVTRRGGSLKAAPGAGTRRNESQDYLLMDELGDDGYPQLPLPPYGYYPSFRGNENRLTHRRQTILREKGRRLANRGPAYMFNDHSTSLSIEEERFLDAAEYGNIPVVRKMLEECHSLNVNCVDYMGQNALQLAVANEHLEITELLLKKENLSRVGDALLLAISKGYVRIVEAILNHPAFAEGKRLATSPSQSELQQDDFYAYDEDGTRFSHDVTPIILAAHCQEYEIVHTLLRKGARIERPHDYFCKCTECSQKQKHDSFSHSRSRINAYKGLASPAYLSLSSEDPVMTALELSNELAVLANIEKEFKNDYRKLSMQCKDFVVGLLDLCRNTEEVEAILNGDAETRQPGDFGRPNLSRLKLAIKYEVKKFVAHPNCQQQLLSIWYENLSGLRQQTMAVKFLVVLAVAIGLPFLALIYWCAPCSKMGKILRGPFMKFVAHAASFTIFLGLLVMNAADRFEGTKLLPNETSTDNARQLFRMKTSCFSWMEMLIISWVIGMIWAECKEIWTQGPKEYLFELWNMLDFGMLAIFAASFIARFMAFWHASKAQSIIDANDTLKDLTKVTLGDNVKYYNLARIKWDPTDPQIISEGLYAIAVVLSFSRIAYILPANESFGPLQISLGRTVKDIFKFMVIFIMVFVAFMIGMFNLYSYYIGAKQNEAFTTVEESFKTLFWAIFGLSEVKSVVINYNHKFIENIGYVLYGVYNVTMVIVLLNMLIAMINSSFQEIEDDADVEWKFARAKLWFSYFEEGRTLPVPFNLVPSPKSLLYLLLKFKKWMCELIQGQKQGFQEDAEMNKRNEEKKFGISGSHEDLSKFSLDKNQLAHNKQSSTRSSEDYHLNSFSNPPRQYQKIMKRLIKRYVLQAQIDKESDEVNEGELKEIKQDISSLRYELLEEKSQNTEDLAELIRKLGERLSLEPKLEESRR
TRPC4 PAM: allosterically enhances the mouse TRPC4 cation channel; actives 0.42% (n = 310,000); HEK293 TRPC4beta/mu-opioid, DAMGO EC20, Fluo-4 Ca2+ flux; stronger effect = higher value; B-score at 10 µM; Q9QUQ5;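 active means B-score of calcium response area above 5 SD of library B-scores, with initial fluorescence ratio within 5 SD of library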
TRPC4 block: TRPC4 (mouse) channel inhibition | B-score at 10 µM | Q9QUQ5 | HEK293 TRPC4beta/mu-opioid, DAMGO-evoked Fluo4 calcium flux; stronger effect = lower value | actives 0.39% (n = 300,000);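 active means B-score over 3 SD under the library average, no early fluorescence shift, positive overall ratio signal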
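Assay system: TRPC4beta/mu-opioid receptor HEK293 cell line; compound dosing: single concentration per test compound; detection: Fluo4 Ca2+ flux fluorescence; evaluation: per-well B score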
TRPC6 activator: activates the mouse TRPC6 cation channel; Q61143; HEK293-TRPC6 membrane potential dye fluorescence; stronger effect = higher value; B-score at 10 µM; actives 0.13% (n = 310,000); AID 2550;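 active means B-score of the integrated fluorescence ratio above library mean plus 3 SD, and starting fluorescence ratio within library mean plus 5 SD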;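 further: higher score means more depolarization so channel activation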
Each line names hits and unclear results; the compound was inactive in the other large screens; ! = not active in a repeat. Sampled rows, rich in hits. Any-hit rate of the full collection: about 3%.

CCNc1nc2nc3ccc(C)cn3c(=O)c2cc1C(=O)NCC1CCCO1 (stereo unspecified)	none
CC(C)CCNC(=O)c1ccc(-n2cnc3cccnc32)cc1	none
COC(=O)c1cc(C)nc2c1C(=O)C(=O)C=C2N1CCOCC1	none
CC(NC(=O)c1ccc(CS(C)(=O)=O)cc1)C1CC2CCC1C2 (stereo unspecified)	none
CCOc1cccc(-c2c(C(=O)N/N=C/c3ccc(C)o3)nnn2-c2nonc2N)c1	none
CCOc1ccc(NCC(=O)Nc2ccc(Cl)cc2C)cc1	none
CSc1nnc(Cc2sc(-c3ccccc3)nc2-c2ccccc2)o1	TRPC4 PAM 20
c1ccc(COc2ccc(CNCc3cccs3)cc2)cc1	Kir21 inh -13
CCOC(=O)C1CCN(Cc2cc(Cl)c3ccccc3c2O)CC1	none
CN(C)CCCN(C(=O)c1ccc(S(=O)(=O)N2CCCC2)cc1)c1nc2c(F)cc(F)cc2s1	TRPC4 block -9
Cc1n[nH]c(C)c1Cc1c(F)cccc1Cl	TRPC4 block -6
O=C(/C=C/c1cccnc1)c1ccc(F)c(F)c1	Kir21 inh -5.3
C/C(=N\NC(=O)CCC(=O)Nc1ccc(C)c(C)c1)C1CC1	none
CN1CCN(S(=O)(=O)c2ccc(Cl)c3ccccc23)CC1	none
CCc1ccc(-c2cc(C)no2)cc1S(=O)(=O)NCCc1ccc(OC)c(OC)c1	Kir21 inh -4.44
O=C(CSc1nnnn1-c1cccc2c1CCCC2)N1CCCCC1	Kir21 inh -4.3
O=C(COc1ccccc1)NNC(=S)NC(=O)c1ccccc1	TRPC4 act 46
Clc1ccc(N2CCN(/N=C/c3cccnc3)CC2)cc1	none
NS(=O)(=O)c1ccc(NC(=O)/C(=C/c2ccncc2)NC(=O)c2ccccc2)cc1	none
COc1ccc(OC)c(NC(=S)N2c3ccccc3CC2C)c1 (stereo unspecified)	none
Cc1occc1-c1nnc(SCC(=O)c2ccc3c(c2)OCCO3)n1CC1CCCO1 (stereo unspecified)	none
O=C(N/N=C/c1cc([N+](=O)[O-])cc(Br)c1O)C12CC3CCC(CC(C3)C1)C2	TRPC4 act 136
CC(C)CCNC(=S)Nc1ccc([N+](=O)[O-])cc1	Kir21 inh -11
CCC(C)NCCOCCOc1ccc(Cl)c(C)c1C (stereo unspecified)	none
CCOc1ccc(NC(=O)CN(C)Cc2cc(=O)n3c(-c4ccccc4)csc3n2)cc1OCC	none
Cc1cc(N2CCN(C)CC2)nc2ccc(NC(=S)NCCN3CCc4ccccc4C3)cc12	Kir21 inh -4.65
COc1ccc(-c2nnc(-c3cc4c(ccc5ccccc54)oc3=O)o2)cc1	none
O=C(COc1ccc(Cl)cc1[N+](=O)[O-])NC1CCCCC1	TRPC4 PAM 85
COc1ccc(-c2nn(-c3ccccc3)cc2CNCc2cccnc2)c(F)c1	TRPC4 act 103
O=C(COC(=O)c1cc[n+]([O-])cc1)Nc1ccc(Cl)cc1C(F)(F)F	none
CCC(=O)NC(=S)NNC(=O)c1ccc(OC)cc1	none
CCOC(=O)C1(CCOC)CCN(Cc2ccncc2)CC1	none
O=C(NCCc1cccc(Cl)c1)c1cccc([N+](=O)[O-])c1	none
CC(=O)Nc1ccc(S(=O)(=O)Nc2nc3ccccc3nc2N2CCCCCC2)cc1	TRPC4 PAM 12
CN(CC(=O)NCCc1ccc(F)cc1)Cc1ccc(Br)cc1	Kir21 inh -6.56
Cc1cccc2cc(CN(CCCN(C)C)C(=S)NCCc3ccccc3)c(=O)[nH]c12	TRPC4 block -6
O=C(CSc1nnc2scc(-c3ccccc3)n12)c1ccc2c(c1)OCCO2	none
CC(C)(C)NCC(=O)N/N=C/c1ccc(OCc2ccccc2)cc1	Kir21 inh -4.31
CN1CCN(Cc2cccc3ncccc23)CC1CCO (stereo unspecified)	none
CC(C)(C)NC(=O)Nc1nnc(SCC(=O)NC2CCCCC2)s1	none
FC(F)C(F)(F)c1cc(-c2ccc(Cl)cc2)n[nH]1	TRPC4 act 50
O=S(=O)(NCCCc1ccccc1)c1ccc(Cl)cc1	Kir21 inh -4.8
Cc1cc(Cl)cc(C)c1OCCNCc1ccccc1	none
CCOc1ccc(S(=O)(=O)N2CCN(C)CC2)c(C)c1C	none
CSc1ccccc1NC(=O)CSCc1ccccc1Br	Kir21 inh -5.3
C/C=N/NC(=O)CCNC(=O)c1ccccc1	none
CC1(c2ccc(OC(F)F)cc2)NC(=O)N(CC(=O)c2ccc3c(c2)OCO3)C1=O (stereo unspecified)	TRPC4 act 62
O=[N+]([O-])c1cccc(CNC2CCCCCC2)c1	none
Cc1ccc(CNC(=O)CCS(=O)(=O)c2ccc3c(c2)CC(C)N3C(=O)C2CC2)cc1 (stereo unspecified)	none
Cc1cccc(N2CCN(C(=O)c3ccc(N4CCCC4=O)cc3)CC2C)c1 (stereo unspecified)	none
CCN(Cc1ccccc1)C(=O)CCc1nc(-c2ccc(C)cc2)no1	Kir21 inh -6.7
O=C(CCl)N1CCN2C(=O)c3ccccc3C12c1ccc(Cl)cc1 (stereo unspecified)	Kir21 inh -4.6
COC(=O)c1sccc1NC(=O)c1ccccc1C(=O)O	none
CCN(CCCNC(=O)COc1cc(=O)n(C)c2ccccc12)c1cccc(C)c1	Kir21 inh -6.8
Cc1ccsc1/C=N/Nc1ncc(Cl)cc1Cl	TRPC4 PAM 10
O=C(Nc1ccc(Cl)cc1)N1CCCN(Cc2ccc(F)cc2)C1	Kir21 inh -4.5
CN(C)CCNC(=O)C1CCN(S(=O)(=O)c2ccc3ccccc3c2)CC1	none
COc1ccccc1-c1c(C)oc2c(CN3CCCC(C)C3)c(O)ccc2c1=O (stereo unspecified)	none
Cc1cccc2c1-c1sc(C(=O)NCCCN3CCCC(C)C3)cc1CO2 (stereo unspecified)	Kir21 inh -4.7, TRPC4 act 48
CCN(CC)C(=O)C1c2ccccc2Oc2ccccc21	none
Cc1cccc(S(=O)(=O)Nc2ccc(C)c3c2OC(C)(C)C3)c1	Kir21 inh -5.9
CCN1CCN(c2ccc(S(=O)(=O)N3CCCCC3)cc2NC(=O)c2cccc(F)c2)CC1	TRPC4 PAM 17
CCN1CCCC1CNCc1cccc(OC)c1OCc1ccc(F)cc1 (stereo unspecified)	TRPC4 act 58
Cc1ccc(C)c2nc3sc(C(=O)O)cc3cc12	TRPC4 block -7
